# Test results published in ChEMBL document CHEMBL4196006, “Aryl thiosemicarbazones for the treatment of trypanosomatidic infections” (Eur J Med Chem, 2018).
# Tests used:
# [1] = Cytotoxicity against human THP1 cells assessed as decrease in viable cells after 72 hrs by MTT assay; type: cell-based, THP-1; conditions: THP1 cells
# Summary of the method: (§1)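 THP-1-derived macrophages exposed to compounds for 72 h, tested at 100 μM or in dose-response; viability read by MTT colorimetric assay.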
# [2] = Cytotoxicity against human WI38 cells assessed as growth inhibition at 10 uM after 48 hrs by CellTiter-Glo assay relative to control; values are per cent of control; conditions: WI38 cells
# CYP2C9 = CYP2C9 (Homo sapiens, UniProt P11712); experiment: Inhibition of human microsomal CYP2C9 expressed in baculovirus infected BTI-TN-5B1-4 cells at 10 uM incubated for 30 mins by luciferase assay relative to control; type: ADME
# Summary of the method: (§2)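 CYP1A2, 2C9, 2C19, 2D6 and 3A4 in microsomes from baculovirus-infected insect cells, each with a P450-Glo luminogenic substrate. Inhibition read as loss of light; single-point at 10 μM, triplicate.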
# [3] = target: T1, Pteridine reductase, putative (Trypanosoma brucei) (UniProt Q581W1); experiment: Inhibition of Trypanosoma brucei PTR1 at 50 uM using H2B as substrate in presence of NADPH by photometric analysis relative to control
# T1 sequence (whole entry): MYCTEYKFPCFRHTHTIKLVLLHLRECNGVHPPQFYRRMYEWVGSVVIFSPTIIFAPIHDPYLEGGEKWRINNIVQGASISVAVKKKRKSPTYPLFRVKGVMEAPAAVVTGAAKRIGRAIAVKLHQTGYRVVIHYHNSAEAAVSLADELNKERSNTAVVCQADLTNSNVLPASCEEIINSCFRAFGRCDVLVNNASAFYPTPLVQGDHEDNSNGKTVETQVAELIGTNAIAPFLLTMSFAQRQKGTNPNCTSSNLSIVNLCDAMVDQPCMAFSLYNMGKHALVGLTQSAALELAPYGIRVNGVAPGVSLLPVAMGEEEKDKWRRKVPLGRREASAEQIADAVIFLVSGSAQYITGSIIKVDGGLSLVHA
# [4] = target: T2, Pteridine reductase 1 (Leishmania major) (UniProt Q01782); experiment: Inhibition of Leishmania major PTR1 at 50 uM using H2B as substrate in presence of NADPH by photometric analysis relative to control
# T2 sequence (whole entry): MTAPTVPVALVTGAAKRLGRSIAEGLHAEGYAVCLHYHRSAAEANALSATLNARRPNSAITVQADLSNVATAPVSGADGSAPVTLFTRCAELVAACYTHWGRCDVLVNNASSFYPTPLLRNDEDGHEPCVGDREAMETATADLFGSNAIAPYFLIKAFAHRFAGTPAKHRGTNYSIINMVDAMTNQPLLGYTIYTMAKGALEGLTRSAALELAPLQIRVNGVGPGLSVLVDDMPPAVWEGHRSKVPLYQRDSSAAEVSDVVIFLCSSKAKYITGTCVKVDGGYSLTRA
# Leishmania infantum [5] = experiment: Antileishmanial activity against Leishmania infantum amastigote form assessed as parasite growth inhibition at 50 uM after 72 hrs by steady-Glo reagent based assay relative to control; type: functional; conditions: read-out: GI
# Summary of the method: (§3)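 Intramacrophage L. infantum amastigotes in THP-1-derived macrophages, tested at 50 μM or in dose-response. Plates held 72 h at 37 °C, 5% CO2. Medium was replaced by PBS, macrophages lysed, and parasites read by Steady-Glo luminescence. High-content imaging gave host cell number, infection ratio (infected/total cells) and parasites per infected cell. Values are means of at least two independent experiments.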
# Trypanosoma brucei [6] = experiment: Potentiation of methotrexate-induced antitrypanosomal activity against Trypanosoma brucei Lister 427 bloodstream form at 10 uM after 72 hrs by resazurin dye-based assay; type: functional
# Trypanosoma brucei [7] = experiment: Antitrypanosomal activity against Trypanosoma brucei Lister 427 bloodstream form after 72 hrs by SYBR Green assay; type: functional, organism-based; conditions: Lister 427, 72 h
# Trypanosoma brucei [8] = experiment: Antitrypanosomal activity against Trypanosoma brucei Lister 427 bloodstream form at 10 uM after 72 hrs by resazurin dye-based assay relative to control; type: functional
# CYP2D6 = CYP2D6 (Homo sapiens, UniProt P10635); experiment: Inhibition of human microsomal CYP2D6 expressed in baculovirus infected BTI-TN-5B1-4 cells at 10 uM incubated for 30 mins by luciferase assay relative to control; type: ADME; summary of the method: as §2
# [9] = Cytotoxicity against human U2OS cells assessed as viable cells at 50 uM after 72 hrs by MTT assay relative to control; type: cell-based; conditions: read-out: Activity
# [10] = Cytotoxicity against human 786-O cells assessed as inhibition of mitochondrial viability at 10 uM after 6 hrs by CMXRos staining based assay relative to control; type: cell-based, 786-0; conditions: read-out: INH
# Summary of the method: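 Mitochondrial toxicity monitored by MitoTracker Red CMXRos uptake and high-content imaging; compound at 10 μM, triplicate.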
# Trypanosoma brucei [11] = experiment: Antitrypanosomal activity against Trypanosoma brucei Lister 427 bloodstream form assessed as parasite growth inhibition at 50 uM after 72 hrs by SYBR Green assay relative to control; type: functional; conditions: Lister 427, 72 h, read-out: GI
# [12] = Selectivity index, ratio of CC50 for human U2OS cells to EC50 for Trypanosoma cruzi amastigote form; type: toxicity; conditions: read-out: Ratio CC50/EC50
# Summary of the method: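 Selectivity index = CC50 in the human host or cytotoxicity cell line divided by parasite EC50.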
# Trypanosoma brucei [13] = experiment: Potentiation of methotrexate-induced antitrypanosomal activity against Trypanosoma brucei Lister 427 bloodstream form at 10 uM after 72 hrs by resazurin dye-based assay relative to control; type: functional
# CYP3A4 = CYP3A4 (Homo sapiens, UniProt P08684); experiment: Inhibition of human microsomal CYP3A4 expressed in baculovirus infected BTI-TN-5B1-4 cells at 10 uM incubated for 30 mins by luciferase assay relative to control; type: ADME; summary of the method: as §2
# hERG (KCNH2) = hERG (KCNH2) (Homo sapiens, UniProt Q12809); experiment: Inhibition of human ERG at 10 uM incubated for 2 hrs by fluorescence polarisation assay relative to control
# [14] = Cytotoxicity against human THP1 cells assessed as viable cells at 100 uM after 72 hrs by MTT assay relative to control; type: cell-based, THP-1; conditions: read-out: Activity; summary of the method: as §1
# CYP2C19 = CYP2C19 (Homo sapiens, UniProt P33261); experiment: Inhibition of human microsomal CYP2C19 expressed in baculovirus infected BTI-TN-5B1-4 cells at 10 uM incubated for 30 mins by luciferase assay relative to control; type: ADME; summary of the method: as §2
# Aurora kinase B = Aurora kinase B (Homo sapiens, UniProt Q96GD4); experiment: Inhibition of recombinant full-length human aurora B kinase expressed in baculovirus system at 10 uM using MBP as substrate incubated for 45 mins by ADP-glo kinase assay; conditions: probe MBP
# Summary of the method: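 Aurora B activity measured as ADP formation via coupled luciferase ADP-Glo luminescence; single-point at 10 μM, triplicate.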
# CYP1A2 = target: T3, CYP1A2 (Homo sapiens, UniProt P05177); experiment: Inhibition of human microsomal CYP1A2 expressed in baculovirus infected BTI-TN-5B1-4 cells at 10 uM incubated for 30 mins by luciferase assay relative to control; type: ADME; summary of the method: as §2
# T3 sequence (P05177 whole entry): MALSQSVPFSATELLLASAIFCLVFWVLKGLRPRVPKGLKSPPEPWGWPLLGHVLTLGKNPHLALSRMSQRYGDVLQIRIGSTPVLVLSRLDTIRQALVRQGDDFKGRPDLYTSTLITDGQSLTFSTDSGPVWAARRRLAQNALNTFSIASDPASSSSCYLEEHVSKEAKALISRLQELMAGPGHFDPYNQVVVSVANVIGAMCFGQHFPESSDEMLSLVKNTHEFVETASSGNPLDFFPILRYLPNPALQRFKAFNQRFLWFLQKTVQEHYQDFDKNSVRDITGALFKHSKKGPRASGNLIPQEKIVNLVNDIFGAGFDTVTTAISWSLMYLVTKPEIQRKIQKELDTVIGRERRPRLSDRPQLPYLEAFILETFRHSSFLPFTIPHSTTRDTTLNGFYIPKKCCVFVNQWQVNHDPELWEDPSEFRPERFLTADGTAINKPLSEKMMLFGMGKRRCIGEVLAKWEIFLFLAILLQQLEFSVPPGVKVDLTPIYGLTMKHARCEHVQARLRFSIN
# Trypanosoma cruzi [15] = experiment: Antitrypanosomal activity against Trypanosoma cruzi amastigote form infected in human U2OS cells assessed as parasite growth inhibition after 72 hrs; type: functional, organism-based
# Summary of the method: (§4)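 U2OS monolayers grown for 24 h, then infected with tissue-derived trypomastigotes of T. cruzi Y strain. Compounds were added 24 h after infection at 50 μM (single-point) or in dose-response, with 72 h exposure. Plates were fixed, stained and analysed by high-content imaging; activity was normalized to infected and non-infected controls. Means of at least two experiments; benznidazole as reference.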
# Trypanosoma cruzi [16] = experiment: Antitrypanosomal activity against Trypanosoma cruzi amastigote form infected in human U2OS cells assessed as parasite growth inhibition at 50 uM after 72 hrs relative to control; type: functional; conditions: read-out: GI; summary of the method: as §4
# [17] = Cytotoxicity against human U2OS cells assessed as decrease in viable cells after 72 hrs by cell number count in anti-T. cruzi high content imaging assay; conditions: U2OS cells
# [18] = Cytotoxicity against human A549 cells assessed as growth inhibition at 10 uM after 48 hrs by CellTiter-Glo assay relative to control; values are per cent of control; conditions: A549 cells
# Cytochrome P450 2C9 = Cytochrome P450 2C9 (Homo sapiens, UniProt P11712); experiment: Inhibition of human microsomal CYP2C9 expressed in baculovirus infected BTI-TN-5B1-4 cells incubated for 30 mins by luciferase assay
# Leishmania infantum [19] = experiment: Antileishmanial activity against Leishmania infantum amastigote form after 72 hrs by steady-Glo reagent based assay; type: functional, organism-based; summary of the method: as §3
# Leishmania infantum [20] = experiment: Antileishmanial activity against Leishmania infantum amastigote form; type: functional, organism-based; summary of the method: as §3
# Cytochrome P450 2C9, sequence (P11712 whole entry): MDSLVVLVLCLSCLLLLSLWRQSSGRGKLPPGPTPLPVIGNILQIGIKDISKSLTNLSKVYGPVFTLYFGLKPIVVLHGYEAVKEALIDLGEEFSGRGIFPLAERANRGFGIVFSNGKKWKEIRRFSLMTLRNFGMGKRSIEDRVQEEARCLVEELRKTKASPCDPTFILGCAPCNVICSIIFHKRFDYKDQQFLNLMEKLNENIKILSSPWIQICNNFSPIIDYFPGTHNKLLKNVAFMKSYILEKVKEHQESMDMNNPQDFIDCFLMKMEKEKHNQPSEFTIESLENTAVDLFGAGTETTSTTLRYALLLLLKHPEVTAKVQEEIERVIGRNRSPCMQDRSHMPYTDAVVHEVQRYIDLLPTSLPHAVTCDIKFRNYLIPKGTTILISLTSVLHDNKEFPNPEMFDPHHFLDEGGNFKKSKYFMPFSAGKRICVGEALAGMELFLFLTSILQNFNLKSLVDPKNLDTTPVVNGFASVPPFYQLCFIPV
# Aurora kinase B, sequence (Q96GD4 whole entry): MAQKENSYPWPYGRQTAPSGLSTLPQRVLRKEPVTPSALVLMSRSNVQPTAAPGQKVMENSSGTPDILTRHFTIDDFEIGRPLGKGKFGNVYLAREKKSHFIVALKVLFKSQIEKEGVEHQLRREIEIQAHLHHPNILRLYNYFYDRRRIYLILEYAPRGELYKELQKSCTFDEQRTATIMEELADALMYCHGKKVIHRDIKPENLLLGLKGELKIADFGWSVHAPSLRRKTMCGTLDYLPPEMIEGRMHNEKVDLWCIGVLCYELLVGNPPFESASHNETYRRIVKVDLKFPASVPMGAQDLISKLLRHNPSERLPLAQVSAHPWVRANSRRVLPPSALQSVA
# CYP2C19, sequence (P33261 whole entry): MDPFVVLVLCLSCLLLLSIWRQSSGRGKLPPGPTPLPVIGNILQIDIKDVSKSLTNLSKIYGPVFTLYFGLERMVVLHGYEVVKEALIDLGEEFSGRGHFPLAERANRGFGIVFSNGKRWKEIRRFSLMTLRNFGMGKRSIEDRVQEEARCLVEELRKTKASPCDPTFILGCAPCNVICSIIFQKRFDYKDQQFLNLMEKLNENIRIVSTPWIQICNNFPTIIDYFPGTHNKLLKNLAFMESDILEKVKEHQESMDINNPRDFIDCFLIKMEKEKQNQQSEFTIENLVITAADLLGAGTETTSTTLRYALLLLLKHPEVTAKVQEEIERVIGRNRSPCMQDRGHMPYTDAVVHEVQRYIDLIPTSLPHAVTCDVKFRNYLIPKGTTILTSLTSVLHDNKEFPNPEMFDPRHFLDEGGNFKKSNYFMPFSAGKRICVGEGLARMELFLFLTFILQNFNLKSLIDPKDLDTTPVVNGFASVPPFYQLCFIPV
# hERG (KCNH2), sequence (Q12809 whole entry): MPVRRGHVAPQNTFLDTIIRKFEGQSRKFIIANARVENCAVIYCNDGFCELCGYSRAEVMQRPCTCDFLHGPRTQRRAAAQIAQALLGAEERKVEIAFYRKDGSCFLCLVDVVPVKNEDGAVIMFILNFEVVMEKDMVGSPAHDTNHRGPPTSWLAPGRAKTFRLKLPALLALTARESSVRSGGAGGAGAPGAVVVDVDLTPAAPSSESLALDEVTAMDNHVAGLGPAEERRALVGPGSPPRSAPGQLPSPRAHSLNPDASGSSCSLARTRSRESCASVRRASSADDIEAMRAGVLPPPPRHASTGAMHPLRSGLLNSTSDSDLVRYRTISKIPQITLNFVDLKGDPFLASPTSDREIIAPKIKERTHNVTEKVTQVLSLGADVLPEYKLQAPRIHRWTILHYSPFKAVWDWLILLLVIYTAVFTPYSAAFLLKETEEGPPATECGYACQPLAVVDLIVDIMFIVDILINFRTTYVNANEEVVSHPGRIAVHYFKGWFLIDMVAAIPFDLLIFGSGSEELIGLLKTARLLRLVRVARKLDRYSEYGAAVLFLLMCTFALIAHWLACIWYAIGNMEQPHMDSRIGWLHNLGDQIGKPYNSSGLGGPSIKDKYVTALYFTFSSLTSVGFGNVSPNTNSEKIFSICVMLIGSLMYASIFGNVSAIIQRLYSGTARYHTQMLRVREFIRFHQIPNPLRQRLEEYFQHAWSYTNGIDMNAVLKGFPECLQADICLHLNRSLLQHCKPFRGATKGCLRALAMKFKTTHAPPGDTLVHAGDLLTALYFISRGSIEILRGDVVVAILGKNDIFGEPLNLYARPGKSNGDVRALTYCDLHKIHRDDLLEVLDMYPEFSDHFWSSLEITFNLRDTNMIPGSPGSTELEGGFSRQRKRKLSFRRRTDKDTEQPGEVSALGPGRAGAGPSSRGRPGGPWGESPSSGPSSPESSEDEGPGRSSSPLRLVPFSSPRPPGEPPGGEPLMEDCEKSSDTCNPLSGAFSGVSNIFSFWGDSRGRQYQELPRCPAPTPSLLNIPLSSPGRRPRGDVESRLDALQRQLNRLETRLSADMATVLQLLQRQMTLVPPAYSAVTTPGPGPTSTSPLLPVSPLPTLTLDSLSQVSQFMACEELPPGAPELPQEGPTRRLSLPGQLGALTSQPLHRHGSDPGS
# CYP2C9, sequence (P11712 whole entry): as the sequence (P11712 whole entry) above
# CYP2D6, sequence (P10635 whole entry): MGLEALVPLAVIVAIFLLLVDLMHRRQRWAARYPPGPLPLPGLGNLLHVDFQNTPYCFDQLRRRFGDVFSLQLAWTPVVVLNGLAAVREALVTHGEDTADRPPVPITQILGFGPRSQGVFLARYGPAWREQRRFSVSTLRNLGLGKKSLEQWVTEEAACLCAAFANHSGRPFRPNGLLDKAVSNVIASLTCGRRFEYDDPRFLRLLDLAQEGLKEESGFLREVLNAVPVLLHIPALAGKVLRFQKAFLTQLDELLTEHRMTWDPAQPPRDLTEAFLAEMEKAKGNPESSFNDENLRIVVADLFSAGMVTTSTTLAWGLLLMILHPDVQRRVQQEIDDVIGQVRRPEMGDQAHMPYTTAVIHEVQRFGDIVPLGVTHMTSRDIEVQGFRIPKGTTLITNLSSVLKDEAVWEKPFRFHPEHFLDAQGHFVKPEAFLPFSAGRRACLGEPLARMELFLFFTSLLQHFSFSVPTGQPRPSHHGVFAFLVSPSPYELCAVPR
# CYP3A4, sequence (P08684 whole entry): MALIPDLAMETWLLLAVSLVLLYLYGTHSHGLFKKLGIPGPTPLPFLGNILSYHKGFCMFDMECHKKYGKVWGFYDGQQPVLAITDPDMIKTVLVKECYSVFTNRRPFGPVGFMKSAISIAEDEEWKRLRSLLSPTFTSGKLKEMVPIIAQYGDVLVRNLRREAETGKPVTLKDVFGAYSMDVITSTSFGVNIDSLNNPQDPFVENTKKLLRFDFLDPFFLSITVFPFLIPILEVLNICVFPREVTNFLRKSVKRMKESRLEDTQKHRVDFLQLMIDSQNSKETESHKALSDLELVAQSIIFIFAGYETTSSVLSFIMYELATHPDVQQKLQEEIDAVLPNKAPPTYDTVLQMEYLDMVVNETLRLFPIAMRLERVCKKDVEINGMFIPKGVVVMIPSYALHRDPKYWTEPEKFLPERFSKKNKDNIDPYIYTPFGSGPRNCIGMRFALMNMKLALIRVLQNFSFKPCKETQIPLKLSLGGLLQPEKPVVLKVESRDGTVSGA
structure (smiles),measurement,setting,value
N=C(N)c1ccc(OCCCCCOc2ccc(C(=N)N)cc2)cc1 [PENTAMIDINE],CC50 at 72 h,[1],10 µM
CSc1ccc(/C=N/NC(N)=S)cc1,"cell growth (% of control) at 48 h, 10 µM",[2],107%
same,"inhibition at 0.5 h, 10 µM",CYP2C9,12.4%
same,inhibition,[3],9.49%
same,inhibition,[4],11.2%
same,inhibition of growth at 50 µM,Leishmania infantum [5],34.1%
same,PF,Trypanosoma brucei [6],2.24
same,EC50,Trypanosoma brucei [7],44.4 µM
same,Activity,Trypanosoma brucei [8],15.33%
same,"inhibition at 0.5 h, 10 µM",CYP2D6,35.9%
same,"viability at 72 h, 50 µM",[9],42.7%
same,"cytotoxicity at 6 h, 10 µM",[10],-10.8%
same,inhibition of growth at 50 µM,Trypanosoma brucei [11],82.6%
same,selectivity ratio,[12],> 17
same,Activity,Trypanosoma brucei [13],88.67%
same,"inhibition at 0.5 h, 10 µM",CYP3A4,-15.9%
same,"inhibition at 2 h, 10 µM",hERG (KCNH2),-2.87%
same,"viability at 72 h, 100 µM",[14],35.7%
same,"inhibition at 0.5 h, 10 µM",CYP2C19,-38.2%
same,"inhibition at 0.75 h, 10 µM",Aurora kinase B,-12.2%
same,"inhibition at 0.5 h, 10 µM",CYP1A2,27%
same,EC50,Trypanosoma cruzi [15],2.58 to 29.5 µM
same,inhibition of growth at 50 µM,Trypanosoma cruzi [16],89.3%
same,CC50 at 72 h,[17],> 44 µM
same,"cell growth (% of control) at 48 h, 10 µM",[18],136%
C[C@@H]1[C@H](O)[C@@H](C)/C=C/C=C/C=C/C=C/C=C/C=C/C=C/[C@H](O[C@@H]2O[C@H](C)[C@@H](O)[C@H](N)[C@@H]2O)C[C@@H]2O[C@](O)(C[C@@H](O)C[C@@H](O)[C@H](O)CC[C@@H](O)C[C@@H](O)CC(=O)O[C@H]1C)C[C@H](O)[C@H]2C(=O)O [AMPHOTERICIN B],IC50,Cytochrome P450 2C9,> 100 µM
same,EC50,Leishmania infantum [19],200 nM
same,CC50 at 72 h,[1],16.9 µM
same,EC50,Leishmania infantum [20],1140 nM
CCCCCCCCCCCCCCCCOP(=O)([O-])OCC[N+](C)(C)C [MILTEFOSINE],IC50,Cytochrome P450 2C9,> 100 µM
same,EC50,Leishmania infantum [19],2510 to 2800 nM
same,CC50 at 72 h,[1],15 µM
same,EC50,Leishmania infantum [20],1290 nM
same,CC50 at 72 h,[17],11.5 µM
